Data taken from ChEMBL document CHEMBL5352501, “Catalytic Degraders Effectively Address Kinase Site Mutations in EML4-ALK Oncogenic Fusions” (J Med Chem, 2023).
≈ marks a conversion by molar mass, not a printed value. Calls of active or inactive are those of the source. No cut-off for these calls is given here.

Assays:
[1] = test system: BaF3; experiment: Antiproliferative activity against mouse Ba/F3 cells stably expressing HiBiT-tagged wild type EML4-ALK variant 3 assessed as cell growth inhibition incubated for 72 hrs by CellTiter-Glo assay; type: functional
In short: (§1)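 Ba/F3 cells stably expressing HiBiT-tagged EML4-ALK v3 (wild type or the named kinase-site mutant) were treated with compound for 72 h. Growth inhibition was reported as log GI50.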

[2] = test system: BaF3; type: functional; details: Mus musculus, time 72 hrs
[3] = test system: BaF3; experiment: Antiproliferative activity against mouse Ba/F3 cells stably expressing HiBiT-tagged EML4-ALK variant 3 G1202R mutant assessed as cell growth inhibition incubated for 72 hrs by CellTiter-Glo assay; type: functional; in short: as §1
[4] = test system: BaF3; type: functional; details: Mus musculus, time 72 hrs, read-out: pGI50 (converted)
[5] = test system: BaF3; experiment: Antiproliferative activity against mouse Ba/F3 cells stably expressing HiBiT-tagged EML4-ALK variant 3 C1156Y mutant assessed as cell growth inhibition incubated for 72 hrs by CellTiter-Glo assay; type: functional; in short: as §1
[6] = Microsomal stability in human liver microsomes assessed as intrinsic clearance at 1 uM and measured upto 60 mins in presence of NADPH by LC-MS/MSC analysis; type: ADME, Microsome; details: read-out: CLH
[7] = test system: Erythrocyte; experiment: Hemolytic activity in human RBC assessed as hemolysis incubated for 45 mins by absorbance based microplate reader analysis; type: toxicity, cell-based; details: 0.75 h
[8] = test system: Erythrocyte; experiment: Hemolytic activity in mouse RBC assessed as hemolysis incubated for 45 mins by absorbance based microplate reader analysis; type: toxicity, cell-based; details: 0.75 h
[9] = biological target: Protein cereblon/ALK tyrosine kinase receptor/Echinoderm microtubule-associated protein-like 4 (Homo sapiens, UniProt Q9UM73+Q9HC35+Q96SW2); experiment: PROTAC activity at human CRBN/HiBit-tagged wild type human EML4-ALK variant 3b expressed in mouse BaF3 cells assessed as induction of EML4-ALK variant 3b fusion protein degradation incubated for 4 hrs by Nano-Glo HiBiT assay; type: cell-based
[10] = biological target: ALK tyrosine kinase receptor (Homo sapiens, UniProt Q9UM73); experiment: Inhibition of N-terminal flag-tagged NanoLuc fused ALK kinase domain (1072 to 1410 residues) (unknown origin) expressed in mouse BaF3 cells assessed as reduction in BRET signal incubated for 2 hrs in presence of CPD-1571 tracer by NanoBRET assay; type: cell-based
[11] = biological target: Protein cereblon/ALK tyrosine kinase receptor/Echinoderm microtubule-associated protein-like 4 (Homo sapiens, UniProt Q9UM73+Q9HC35+Q96SW2, G1202R); experiment: PROTAC activity at human CRBN/EML4-ALK variant 3b G1202R mutant expressed in mouse BaF3 cells assessed as induction of EML4-ALK fusion protein degradation incubated for 4 hrs by Nano-Glo HiBiT assay; type: cell-based
[12] = Oral bioavailability in C57BL/J6 mouse at 10 mg/kg and measured upto 24 hrs by LC-MS/MS analysis; type: ADME, organism-based; details: in vivo
In short: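 Mouse PK was run with both oral and intravenous dosing, with 10 mg/kg as the study dose. Oral bioavailability was derived from comparing the two routes.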

[13] = biological target: T1, Aurora kinase A (Homo sapiens) (UniProt O14965); experiment: Induction of AURKA degradation in human MOLT-4 cells incubated for 6 hrs by MS based proteomics analysis; type: cell-based
T1 sequence (whole entry): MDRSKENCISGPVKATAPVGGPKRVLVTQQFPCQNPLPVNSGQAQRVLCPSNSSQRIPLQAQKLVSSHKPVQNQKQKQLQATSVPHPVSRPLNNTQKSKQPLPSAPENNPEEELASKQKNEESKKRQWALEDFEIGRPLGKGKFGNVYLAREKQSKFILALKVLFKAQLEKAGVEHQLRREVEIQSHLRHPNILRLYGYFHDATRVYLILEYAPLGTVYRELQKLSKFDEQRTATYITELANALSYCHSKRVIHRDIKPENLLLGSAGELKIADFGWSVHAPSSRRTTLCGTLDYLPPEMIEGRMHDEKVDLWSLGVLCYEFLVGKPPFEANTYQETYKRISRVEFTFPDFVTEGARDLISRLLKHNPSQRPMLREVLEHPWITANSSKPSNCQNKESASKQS

[14] = biological target: Tyrosine-protein kinase Fer (Homo sapiens) (UniProt P16591); experiment: Induction of FER degradation in human MOLT-4 cells incubated for 6 hrs by MS based proteomics analysis; type: cell-based
[15] = biological target: T2, Serine/threonine-protein kinase ULK1 (Homo sapiens) (UniProt O75385); experiment: Induction of ULK1 degradation in human MOLT-4 cells incubated for 6 hrs by MS based proteomics analysis; type: cell-based
T2 sequence (whole entry): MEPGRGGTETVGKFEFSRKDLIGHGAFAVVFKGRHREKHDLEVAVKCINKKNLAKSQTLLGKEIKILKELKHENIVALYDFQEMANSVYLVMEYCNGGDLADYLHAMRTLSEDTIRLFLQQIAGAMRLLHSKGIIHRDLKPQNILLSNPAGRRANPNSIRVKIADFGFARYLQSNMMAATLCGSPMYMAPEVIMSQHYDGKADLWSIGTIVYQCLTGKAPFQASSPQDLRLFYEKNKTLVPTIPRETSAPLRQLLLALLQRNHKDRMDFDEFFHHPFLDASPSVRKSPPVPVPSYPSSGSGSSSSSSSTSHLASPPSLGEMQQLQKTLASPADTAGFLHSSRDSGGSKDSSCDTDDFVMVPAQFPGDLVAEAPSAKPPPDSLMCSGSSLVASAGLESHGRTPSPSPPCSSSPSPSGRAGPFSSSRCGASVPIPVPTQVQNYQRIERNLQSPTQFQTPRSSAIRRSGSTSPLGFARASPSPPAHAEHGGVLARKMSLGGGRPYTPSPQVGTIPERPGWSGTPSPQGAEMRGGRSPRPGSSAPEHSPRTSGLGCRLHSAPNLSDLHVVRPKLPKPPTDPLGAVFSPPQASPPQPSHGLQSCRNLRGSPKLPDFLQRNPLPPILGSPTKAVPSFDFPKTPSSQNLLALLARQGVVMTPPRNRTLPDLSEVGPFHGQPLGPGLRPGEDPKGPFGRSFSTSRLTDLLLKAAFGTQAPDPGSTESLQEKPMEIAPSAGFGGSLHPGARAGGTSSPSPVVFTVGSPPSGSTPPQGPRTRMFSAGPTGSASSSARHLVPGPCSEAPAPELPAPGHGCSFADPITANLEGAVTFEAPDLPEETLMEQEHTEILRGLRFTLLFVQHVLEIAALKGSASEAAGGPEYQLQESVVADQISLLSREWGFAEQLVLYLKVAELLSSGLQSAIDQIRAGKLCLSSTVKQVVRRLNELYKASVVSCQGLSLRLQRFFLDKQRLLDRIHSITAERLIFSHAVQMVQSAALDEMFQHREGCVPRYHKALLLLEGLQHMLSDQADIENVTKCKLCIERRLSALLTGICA

[16] = biological target: Protein-tyrosine kinase 2-beta (Homo sapiens) (UniProt Q14289); experiment: Induction of PTK2B degradation in human MOLT-4 cells incubated for 6 hrs by MS based proteomics analysis; type: cell-based
[17] = biological target: Ribosomal protein S6 kinase alpha-1 (Homo sapiens) (UniProt Q15418); experiment: Induction of RSK1 degradation in human MOLT-4 cells incubated for 6 hrs by MS based proteomics analysis; type: cell-based
[18] = Solubility of the compound in FeSSIF at pH 5.0 incubated for 24 hrs under shaking condition by UPLC-UV/HPLC-UV analysis; type: physicochemical
[19] = test system: Protein cereblon/ALK tyrosine kinase receptor/Echinoderm microtubule-associated protein-like 4 (Homo sapiens), Q9UM73+Q9HC35+Q96SW2 [UNDEFINED MUTATION]; experiment: PROTAC activity at human CRBN/HiBit-tagged EML4-ALK variant 3b G1202R mutant expressed in mouse BaF3 cells assessed as induction of EML4-ALK variant 3b fusion protein degradation at 2 uM incubated for 4 hrs by Nano-Glo HiBiT assay relative to control; type: cell-based
In short: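 Ba/F3 cells stably expressing humanized CRBN and HiBiT-tagged EML4-ALK v3 (WT or mutant) were treated for 4 h. Remaining fusion protein was quantified by HiBiT bioluminescence relative to control.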

Sequence of Protein cereblon/ALK tyrosine kinase receptor/Echinoderm microtubule-associated protein-like 4 (Homo sapiens, UniProt Q9UM73+Q9HC35+Q96SW2) (Q96SW2 whole entry, change not shown, the tested form may be a part): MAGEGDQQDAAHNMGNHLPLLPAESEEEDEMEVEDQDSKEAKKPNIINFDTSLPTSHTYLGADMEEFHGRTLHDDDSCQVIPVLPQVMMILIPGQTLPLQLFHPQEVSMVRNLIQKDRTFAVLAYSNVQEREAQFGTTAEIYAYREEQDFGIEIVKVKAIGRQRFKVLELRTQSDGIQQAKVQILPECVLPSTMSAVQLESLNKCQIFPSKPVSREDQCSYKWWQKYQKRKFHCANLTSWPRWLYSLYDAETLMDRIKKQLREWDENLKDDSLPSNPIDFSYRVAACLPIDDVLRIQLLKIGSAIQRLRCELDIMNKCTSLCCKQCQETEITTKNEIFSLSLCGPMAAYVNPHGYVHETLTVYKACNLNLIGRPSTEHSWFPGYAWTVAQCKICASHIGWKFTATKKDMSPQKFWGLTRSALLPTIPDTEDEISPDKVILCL
Sequence of Protein cereblon/ALK tyrosine kinase receptor/Echinoderm microtubule-associated protein-like 4 (Homo sapiens, UniProt Q9UM73+Q9HC35+Q96SW2) (Q9HC35 whole entry, change not shown, the tested form may be a part): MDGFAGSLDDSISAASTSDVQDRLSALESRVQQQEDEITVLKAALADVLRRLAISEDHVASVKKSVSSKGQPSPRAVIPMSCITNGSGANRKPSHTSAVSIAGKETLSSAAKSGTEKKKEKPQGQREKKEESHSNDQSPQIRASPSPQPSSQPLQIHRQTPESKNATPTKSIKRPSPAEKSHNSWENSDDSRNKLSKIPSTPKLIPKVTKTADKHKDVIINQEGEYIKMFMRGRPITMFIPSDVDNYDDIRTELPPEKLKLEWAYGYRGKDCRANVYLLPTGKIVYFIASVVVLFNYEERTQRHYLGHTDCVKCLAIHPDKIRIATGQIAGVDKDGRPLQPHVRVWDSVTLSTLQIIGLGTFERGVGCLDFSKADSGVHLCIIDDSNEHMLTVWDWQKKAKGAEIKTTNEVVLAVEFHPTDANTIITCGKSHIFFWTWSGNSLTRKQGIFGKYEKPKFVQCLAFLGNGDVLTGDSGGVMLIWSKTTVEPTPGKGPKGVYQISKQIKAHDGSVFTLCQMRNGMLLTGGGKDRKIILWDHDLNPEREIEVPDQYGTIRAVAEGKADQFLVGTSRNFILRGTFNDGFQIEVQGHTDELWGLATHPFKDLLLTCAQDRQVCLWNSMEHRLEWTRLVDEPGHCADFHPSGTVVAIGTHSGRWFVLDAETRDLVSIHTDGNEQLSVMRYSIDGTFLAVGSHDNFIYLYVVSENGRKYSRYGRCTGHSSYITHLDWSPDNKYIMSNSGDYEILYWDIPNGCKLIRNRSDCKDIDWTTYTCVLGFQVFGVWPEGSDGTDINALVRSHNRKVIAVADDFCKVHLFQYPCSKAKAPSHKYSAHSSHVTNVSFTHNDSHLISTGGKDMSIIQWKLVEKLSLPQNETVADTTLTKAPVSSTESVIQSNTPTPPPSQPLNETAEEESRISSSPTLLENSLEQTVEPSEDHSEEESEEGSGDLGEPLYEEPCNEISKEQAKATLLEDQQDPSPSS
Sequence of Protein cereblon/ALK tyrosine kinase receptor/Echinoderm microtubule-associated protein-like 4 (Homo sapiens, UniProt Q9UM73+Q9HC35+Q96SW2) (Q9UM73 19-1620 limits assumed, change not shown): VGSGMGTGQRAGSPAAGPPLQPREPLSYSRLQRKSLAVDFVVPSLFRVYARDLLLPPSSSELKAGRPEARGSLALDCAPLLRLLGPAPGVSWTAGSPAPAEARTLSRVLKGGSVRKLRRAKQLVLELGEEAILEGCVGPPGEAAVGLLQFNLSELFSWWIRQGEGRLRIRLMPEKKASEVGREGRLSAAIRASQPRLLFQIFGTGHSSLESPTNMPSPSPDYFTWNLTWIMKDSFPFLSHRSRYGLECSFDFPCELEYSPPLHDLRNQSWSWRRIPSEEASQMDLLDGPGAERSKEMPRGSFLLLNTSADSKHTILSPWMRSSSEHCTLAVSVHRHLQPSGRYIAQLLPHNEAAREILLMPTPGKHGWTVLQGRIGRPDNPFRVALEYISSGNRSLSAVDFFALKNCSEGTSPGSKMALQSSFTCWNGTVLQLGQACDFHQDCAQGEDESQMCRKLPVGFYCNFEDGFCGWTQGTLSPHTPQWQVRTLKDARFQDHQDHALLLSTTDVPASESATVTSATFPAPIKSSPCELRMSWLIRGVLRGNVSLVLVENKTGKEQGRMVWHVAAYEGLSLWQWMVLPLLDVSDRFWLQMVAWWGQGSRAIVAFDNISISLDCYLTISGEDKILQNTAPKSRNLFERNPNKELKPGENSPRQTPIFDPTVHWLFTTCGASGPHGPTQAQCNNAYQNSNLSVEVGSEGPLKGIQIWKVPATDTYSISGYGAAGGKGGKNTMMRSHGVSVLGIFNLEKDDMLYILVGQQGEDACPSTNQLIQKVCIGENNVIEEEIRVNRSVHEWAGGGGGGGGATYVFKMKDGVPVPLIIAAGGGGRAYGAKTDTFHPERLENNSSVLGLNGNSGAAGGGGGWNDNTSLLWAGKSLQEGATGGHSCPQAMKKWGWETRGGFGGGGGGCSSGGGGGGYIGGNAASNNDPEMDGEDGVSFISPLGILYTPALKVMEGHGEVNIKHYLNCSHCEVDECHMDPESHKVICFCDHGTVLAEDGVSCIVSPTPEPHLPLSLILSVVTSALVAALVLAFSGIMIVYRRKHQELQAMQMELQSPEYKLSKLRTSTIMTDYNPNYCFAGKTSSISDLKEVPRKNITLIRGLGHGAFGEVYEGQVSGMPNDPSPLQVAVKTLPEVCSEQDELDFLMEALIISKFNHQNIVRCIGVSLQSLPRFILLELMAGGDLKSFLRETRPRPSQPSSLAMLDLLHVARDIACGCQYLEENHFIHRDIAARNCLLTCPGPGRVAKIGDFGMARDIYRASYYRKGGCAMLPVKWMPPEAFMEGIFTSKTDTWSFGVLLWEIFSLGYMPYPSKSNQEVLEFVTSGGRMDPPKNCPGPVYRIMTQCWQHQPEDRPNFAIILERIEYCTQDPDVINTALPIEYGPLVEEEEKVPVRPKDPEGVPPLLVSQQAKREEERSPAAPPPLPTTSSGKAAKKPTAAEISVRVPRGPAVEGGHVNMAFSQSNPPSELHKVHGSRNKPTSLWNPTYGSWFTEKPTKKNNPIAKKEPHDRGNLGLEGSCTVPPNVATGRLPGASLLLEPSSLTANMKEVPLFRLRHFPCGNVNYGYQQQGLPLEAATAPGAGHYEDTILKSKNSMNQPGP
Sequence of ALK tyrosine kinase receptor (Q9UM73 whole entry, the tested form may be a part): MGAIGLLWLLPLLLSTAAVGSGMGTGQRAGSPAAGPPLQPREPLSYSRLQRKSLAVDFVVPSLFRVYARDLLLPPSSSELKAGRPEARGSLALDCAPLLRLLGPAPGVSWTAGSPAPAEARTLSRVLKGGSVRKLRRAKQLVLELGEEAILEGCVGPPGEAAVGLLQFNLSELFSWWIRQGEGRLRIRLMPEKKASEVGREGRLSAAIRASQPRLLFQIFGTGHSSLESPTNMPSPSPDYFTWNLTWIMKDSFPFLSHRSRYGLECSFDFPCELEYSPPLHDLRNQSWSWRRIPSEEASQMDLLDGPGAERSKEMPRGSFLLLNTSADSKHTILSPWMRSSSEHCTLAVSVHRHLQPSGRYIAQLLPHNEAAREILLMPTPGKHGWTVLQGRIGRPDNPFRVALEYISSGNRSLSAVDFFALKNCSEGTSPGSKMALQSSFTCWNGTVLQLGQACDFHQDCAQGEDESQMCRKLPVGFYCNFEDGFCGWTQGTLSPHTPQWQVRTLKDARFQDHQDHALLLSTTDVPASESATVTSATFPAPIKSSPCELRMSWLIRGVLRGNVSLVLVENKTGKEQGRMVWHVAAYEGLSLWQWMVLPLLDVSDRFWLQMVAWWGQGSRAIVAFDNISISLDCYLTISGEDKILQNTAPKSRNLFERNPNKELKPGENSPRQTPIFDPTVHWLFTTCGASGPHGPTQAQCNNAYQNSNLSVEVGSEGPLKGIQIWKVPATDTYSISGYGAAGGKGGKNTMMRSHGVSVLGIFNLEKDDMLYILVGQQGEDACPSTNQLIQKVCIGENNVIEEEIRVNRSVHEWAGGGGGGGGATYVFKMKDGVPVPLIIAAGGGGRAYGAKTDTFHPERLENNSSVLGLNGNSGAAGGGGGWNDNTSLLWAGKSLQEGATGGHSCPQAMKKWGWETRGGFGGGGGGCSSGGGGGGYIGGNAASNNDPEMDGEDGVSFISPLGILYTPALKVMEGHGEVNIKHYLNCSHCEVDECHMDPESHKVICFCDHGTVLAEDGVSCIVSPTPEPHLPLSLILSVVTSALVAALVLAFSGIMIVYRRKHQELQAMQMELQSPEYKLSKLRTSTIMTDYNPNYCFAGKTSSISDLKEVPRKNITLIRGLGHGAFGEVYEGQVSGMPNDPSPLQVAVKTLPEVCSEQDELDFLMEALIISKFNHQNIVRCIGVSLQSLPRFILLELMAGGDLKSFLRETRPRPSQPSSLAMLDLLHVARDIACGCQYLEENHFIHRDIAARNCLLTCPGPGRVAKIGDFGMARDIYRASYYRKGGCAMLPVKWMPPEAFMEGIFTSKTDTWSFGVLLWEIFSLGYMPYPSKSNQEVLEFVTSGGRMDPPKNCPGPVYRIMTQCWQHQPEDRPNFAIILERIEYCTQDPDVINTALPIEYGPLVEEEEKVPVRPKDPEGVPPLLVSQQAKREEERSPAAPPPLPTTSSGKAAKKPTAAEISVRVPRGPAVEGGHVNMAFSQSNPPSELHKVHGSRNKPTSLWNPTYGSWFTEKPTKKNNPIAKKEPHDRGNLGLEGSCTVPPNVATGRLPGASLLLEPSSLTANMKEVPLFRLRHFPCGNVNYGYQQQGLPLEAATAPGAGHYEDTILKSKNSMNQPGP

For `COc1cc(C2CCN(CC3CN(c4ccc5c(c4)C(=O)N(C4CCC(=O)N(C)C4=O)C5=O)C3)CC2)c(C)cc1Nc1ncc(Cl)c(Nc2ccccc2S(=O)(=O)C(C)C)n1` (centres undefined), the GI50 [1] was 15.8 nM, the GI50 [2] was 15.8 nM and the GI50 [3] was 126 nM. It also gave a GI50 [4] of 126 nM and a GI50 [5] of 39.8 nM.
Compound `COc1cc(C2CCN(CC#Cc3ccc4c(c3)CN(C3CCC(=O)NC3=O)C4=O)CC2)c(C)cc1Nc1ncc(Cl)c(Nc2ccccc2S(=O)(=O)C(C)C)n1` (centres undefined) has a microsomal CLint at 1 µM [6] of 14.8 µL/min/mg.
Work on `C[C@@H](Oc1cc(-c2cnn(C3CCNCC3)c2)cnc1N)c1c(Cl)ccc(F)c1Cl` [CRIZOTINIB] yielded a GI50 [1] of 1000 nM, a GI50 [2] of 2000 nM and a GI50 [3] of 2000 nM. It also gave a GI50 [4] of 2000 nM and a GI50 [5] of 2000 nM.
For `COc1cc(C2CCN(CCCCCC#Cc3cccc4c3CN(C3CCC(=O)NC3=O)C4=O)CC2)c(C)cc1Nc1ncc(Cl)c(Nc2ccccc2S(=O)(=O)C(C)C)n1` (centres undefined), the microsomal CLint at 1 µM [6] was 5.4 µL/min/mg, the Activity [7] was “Toxic” and the Activity [8] was “Toxic”.
`COc1cc(C2CCN(CCCC#Cc3cccc4c3CN(C3CCC(=O)NC3=O)C4=O)CC2)c(C)cc1Nc1ncc(Cl)c(Nc2ccccc2S(=O)(=O)C(C)C)n1` (centres undefined) showed a DC50 [9] of 6.6 nM, an IC50 [10] of 542 nM and a DC50 [11] of 43 nM. The microsomal CLint at 1 µM [6] was 10.5 µL/min/mg, the F [12] was 9% and the Activity [7] was “Non-Toxic”. The Activity [8] was “Non-Toxic”, the Activity [13] was “Active” and the Activity [14] was “Active”. The Activity [15] was “Active”, the Activity [16] was “Active” and the Activity [17] was “Active”.
Compound `COc1cc(CCNCCCCCC#Cc2cccc3c2CN(C2CCC(=O)NC2=O)C3=O)c(C)cc1Nc1ncc(Cl)c(Nc2ccccc2S(=O)(=O)C(C)C)n1` (centres undefined) has a microsomal CLint at 1 µM [6] of 39 µL/min/mg, a solubility thermodynamic at 24 h [18] of 686 µM (≈ 567 µg/mL) and an F [12] of 0.2%. For the same compound, the Activity [7] was “Toxic” and the Activity [8] was “Toxic”.
In the case of `Cc1cc(Nc2ncc(Cl)c(Nc3ccccc3S(=O)(=O)C(C)C)n2)c(OC(C)C)cc1C1CCN(CCOCCOCCNC(=O)CNc2cccc3c2C(=O)N(C2CCC(=O)NC2=O)C3=O)CC1` (centres undefined), the DC50 [9] is reported as 289 nM, the Activity [19] is reported as under 50% and the IC50 [10] is reported as 971 nM.
